Screens from PubChem.
HSF1 activator – increases HSF-1 driven luciferase reporter signal; NIH3T3-HGL HSF-1 luciferase reporter, MG132, 8 h; 100% = twice DMSO control signal; activation, % at 9 µM; actives 1.7% (n = 300,000);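 active means mean replicate activation of at least 50% with a set share of replicates each reaching 50%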
DNA FID counter – counter-screen for HCV NS3 helicase inhibitors: DNA intercalator displacement; DNA fluorescent intercalator displacement, fluorescence; inhibition, % at 7.9 µM; actives 0.17% (n = 290,000); in the data active means inhibition above about 37%;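 further: higher means more ethidium bromide displaced from hairpin DNA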
HSP90 refold inh – inhibitors of HSP90 luciferase refolding in rabbit reticulocyte lysate; inhibition, % at 5.6 µM; actives 0.91% (n = 290,000); luciferase refolding luminescence, 3 h;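 active means inhibition above the screen-wide mean plus 3 SD, computed separately per campaign, cut at about 16% in these data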;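 further: inhibitors lower the luminescence because luciferase stays unfolded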
core dimer inh – HCV core protein dimerization inhibition | AID 1899 | TR-FRET GST/Flag-core106 dimerization, 1536-well | actives 0.33% (n = 300,000) | inhibition, % at 5 µM;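 active means inhibition above the mean of all tested compounds plus 3 SD, set per screening campaign, cut at about 45% in these data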
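Assay system: GST-tagged and Flag-tagged HCV core protein residues 1-106 / Times: compound-protein-antibody incubation 4 h at 22.5 °C / Signal: time-resolved FRET, ex 340 nm, em 617 and 671 nm / Evaluation: % inhibition based on acceptor/donor emission ratio / Benchmarks: wells lacking GST-core106 and wells with excess unlabelled core106 / Repeats: singlicate, one well per compound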
HSF1 inh – HSF1 inhibition; NIH3T3-HGL HSE-luciferase, MG132-induced, luminescence 8 h; stronger effect = lower value; activity change, negative = inhibition, % at 7.5 µM (by protocol); actives 0.77% (n = 300,000);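 active means more than half of replicate wells show activity change below -50%, luminescence cut by over half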;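 further: luciferase reports HSF-1 transcriptional activity via heat shock element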
NS3 helicase inh – HCV NS3 helicase inhibition; NS3 helicase DNA unwinding, Cy5 molecular beacon fluorescence; actives 0.56% (n = 290,000); AID 1800; inhibition, % at 10.9 µM;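 active means inhibition above the mean of all tested compounds plus 3 SD, set per campaign, cut at about 35% in these data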
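Assay system: hepatitis C virus NS3 helicase domain fragment enzyme. Also added: annealed dual-labelled DNA beacon duplex, ATP-started. Timing: 1 h reaction at 25 °C, ATP-initiated. Technique: Cy5 fluorescence at 0 and 60 min, beacon hairpin quenching. Evaluation: % inhibition of unwinding. Replication: one well per compound.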
HSP90 confirm – HSP90 inhibition, confirmation assay | shares compounds with HSP90 refold inh | inhibition, % at 5.9 µM | rabbit reticulocyte lysate, luciferase refolding luminescence, 3 h | actives 64% (n = 2,300); in the data active means inhibition above about 18%
FLuc counter – firefly luciferase inhibition, HSP90 counter-screen; shares compounds with HSP90 refold inh; purified native firefly luciferase, luminescence; inhibition, % at 5.9 µM; actives 48% (n = 2,300);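 active means inhibition above the mean inhibition of all tested sample wells plus 3 SD, cut at about 10% in these data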
Hits are given with their value; i = inactive; nt = no result given. Sampled rows, rich in hits. Any-hit rate of the full collection: about 3.9%.

SMILES	HSF1 activator	DNA FID counter	HSP90 refold inh	core dimer inh	HSF1 inh	NS3 helicase inh	HSP90 confirm	FLuc counter
Cn1nc(C(C)(C)C)cc1NC(=O)Nc1cc(Cl)cc(Cl)c1	i	i	i	i	i	i	nt	nt
O=c1[nH]c(Nc2ccccc2)cc2ccccc12	i	i	17.4	i	i	i	25.0	i
CSc1nc2c(c(=O)[nH]1)C(c1ccncc1)C(C(=O)OC(C)C)=C(C)N2 (stereo unspecified)	i	i	i	i	i	i	nt	nt
Cc1cccc(N2C(N)=NC(N)=NC23CCCCC3)c1	i	i	i	i	i	i	nt	nt
COc1ccc(NC(=O)c2ccc3c(c2)OCO3)cc1	i	i	19	i	i	i	27	14
Cc1ccc(-c2nnc(NC(=O)Cc3ccc(F)cc3)o2)c(C)c1	i	i	i	i	i	i	nt	nt
C/C(=N\NC(=O)c1ccc(N/N=C(\C)c2ccc(O)cc2)cc1)c1ccc(O)cc1	i	i	27	i	i	i	i	i
COc1cccc2cc3c(=O)n(-c4ccccc4)nc-3oc12	i	i	i	i	i	i	nt	nt
C/C(=N/NC(=O)c1ccccn1)c1ccc(O)cc1	i	i	20	i	i	i	i	i
O=C(O)c1ccc(N2C(=O)/C(=C/C=C/c3ccccc3)SC2=S)cc1	i	i	i	i	i	i	nt	nt
COc1ccccc1N/C=C/c1onc(C)c1[N+](=O)[O-]	i	i	39	i	i	i	78	71
Cc1cccc(Nc2nc(N)c([N+](=O)[O-])c(NCc3ccco3)n2)c1	i	i	i	i	i	i	nt	nt
O=C(O)C1=C[C@@H](c2ccc(C(F)(F)F)cc2)C[C@@H](OCCCCO)O1	i	nt	nt	i	i	nt	nt	nt
Cc1cccc(NC(=S)/N=C(\N)Nc2nc(C)c3cc(C)ccc3n2)c1	i	i	i	i	i	i	nt	nt
CCOC(=O)c1c(C)n(-c2ccc(C)cc2)c2c(C(C(C)=O)C(=O)O)c(Br)c(O)c(O)c12 (stereo unspecified)	i	i	i	i	i	i	nt	nt
Cc1ccccc1Nc1nc(-c2sc(NC(=O)c3cccc(Cl)c3)nc2C)cs1	i	i	78	i	i	i	52	i
COc1ccc(C(=O)Nc2nc3ccccc3s2)cc1	i	i	36.6	i	i	i	72.7	66.8
Cc1cc(C)n(C(=O)c2c([N+](=O)[O-])cnn2C)n1	i	i	72.0	i	i	i	i	i
O=C(CSc1ncn(-c2ccccc2)n1)N1CCN(c2ccccc2)CC1	i	i	35	i	i	i	i	i
Cc1cccc(-n2ncc3c(N4CCOCC4)ncnc32)c1	i	i	54	i	i	i	77	68
O=C1N=NC(=O)N1c1ccccc1	i	i	i	i	i	i	nt	nt
CCC(=O)Nc1ccc(Cl)c(-c2nc3ncccc3o2)c1	i	i	i	i	i	i	nt	nt
Clc1ccc2nc(N3CCCCC3)[nH]c2c1	i	i	i	i	i	i	nt	nt
CC(C)(C)OC(=O)N1Cc2ccccc2C[C@H]1C(=O)NCC(=O)Nc1ccc2c(c1)OCCO2	i	i	32	i	-64	i	52	69
CN(C)CCCN(C(=O)c1ccc2c(c1)CCCC2)c1nc2ccc(Cl)cc2s1	i	i	i	i	i	i	nt	nt
O=C(COC(=O)c1ccc(N2CCCC2=O)cc1)c1ccccc1	i	i	18	i	i	i	27	i
Cc1c(Cl)c([N+](=O)[O-])nn1Cc1ccc(C(=O)Nc2ccc(Cl)cn2)o1	i	i	i	i	i	i	nt	nt
COc1ccc(C2=NN(C(=O)CCC(=O)O)C(c3cccs3)C2)cc1 (stereo unspecified)	i	i	i	i	i	i	nt	nt
COc1cc(SC)ccc1C(=O)Nc1nc2ccccc2[nH]1	i	i	99	i	-92	i	97	92
COc1ccc(C)cc1S(=O)(=O)N1CCCC(C(=O)N2CCN(c3ccccc3)CC2)C1 (stereo unspecified)	i	i	22	i	i	i	i	i
